Results collected from several papers.
Target: Serine/threonine-protein kinase Nek1 (NEK1, Homo sapiens, UniProt Q96PY6)
Sequence (Q96PY6 1-1258, as in one of the studies): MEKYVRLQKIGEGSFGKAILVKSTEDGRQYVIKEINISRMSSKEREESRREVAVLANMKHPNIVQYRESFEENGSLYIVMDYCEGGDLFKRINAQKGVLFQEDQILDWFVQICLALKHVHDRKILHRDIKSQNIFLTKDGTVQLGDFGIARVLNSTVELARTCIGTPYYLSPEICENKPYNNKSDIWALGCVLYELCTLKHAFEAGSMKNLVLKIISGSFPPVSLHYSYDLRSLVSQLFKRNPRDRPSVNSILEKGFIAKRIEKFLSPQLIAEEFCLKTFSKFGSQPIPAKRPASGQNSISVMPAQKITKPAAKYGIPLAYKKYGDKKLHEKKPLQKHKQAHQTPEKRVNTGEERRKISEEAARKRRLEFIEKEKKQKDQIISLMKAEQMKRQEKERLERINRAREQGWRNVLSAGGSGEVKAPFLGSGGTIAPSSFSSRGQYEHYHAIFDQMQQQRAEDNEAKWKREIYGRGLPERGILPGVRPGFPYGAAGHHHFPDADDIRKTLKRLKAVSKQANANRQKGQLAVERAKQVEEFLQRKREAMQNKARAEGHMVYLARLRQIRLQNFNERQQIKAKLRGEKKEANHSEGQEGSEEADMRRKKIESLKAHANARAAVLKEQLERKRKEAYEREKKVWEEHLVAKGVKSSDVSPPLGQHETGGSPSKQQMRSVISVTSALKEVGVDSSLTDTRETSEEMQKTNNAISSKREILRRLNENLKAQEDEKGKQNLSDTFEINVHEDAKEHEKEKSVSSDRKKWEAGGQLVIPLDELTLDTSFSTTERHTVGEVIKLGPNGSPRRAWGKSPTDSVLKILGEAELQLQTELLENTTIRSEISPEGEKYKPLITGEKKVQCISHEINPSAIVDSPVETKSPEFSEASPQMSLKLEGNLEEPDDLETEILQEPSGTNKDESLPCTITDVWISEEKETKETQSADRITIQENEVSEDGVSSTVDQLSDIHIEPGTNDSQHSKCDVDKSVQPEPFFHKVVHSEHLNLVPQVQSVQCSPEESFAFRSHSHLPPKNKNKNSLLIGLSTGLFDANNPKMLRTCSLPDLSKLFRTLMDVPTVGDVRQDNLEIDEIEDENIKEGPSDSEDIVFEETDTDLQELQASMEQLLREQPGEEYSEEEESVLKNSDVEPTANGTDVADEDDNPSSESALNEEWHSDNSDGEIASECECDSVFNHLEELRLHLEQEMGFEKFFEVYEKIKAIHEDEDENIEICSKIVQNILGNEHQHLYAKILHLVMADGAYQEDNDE

| SMILES | assay | setting | remaining binding [%] |
| --- | --- | --- | --- |
| COc1ncc2cc3ccccc3nc2c1C#N | cell-free assay, competition with immobilised ligand | 5 µM | 100 |
| O=C(NCCCN1CCOCC1)c1ccc(Nc2nccc(-c3cc4ccccc4s3)n2)cc1 | binding, competition with immobilised ligand | 1 µM | 72 |
| CN(C)c1ncc(F)c(-c2cnn3ncccc23)n1 | binding | 1 µM | 100 |
| O=C(O)c1cc(-c2ccc(C3CCNCC3)cc2)c2ccc(-c3ccc(C(F)(F)F)cc3)cc2c1 | cell-free assay, competition with immobilised ligand | 1 µM | 100 |
| O=C(Nc1c[nH]nc1C(=O)NC1CCNCC1)c1cc(F)cc(F)c1 | binding, competition with immobilised ligand | 1 µM | 100 |
| O=C(NS(=O)(=O)c1ccc(NCC2CCOCC2)c([N+](=O)[O-])c1)c1ccc(N2CCN(Cc3ccc(C(F)(F)F)cc3-c3ccc(Cl)cc3)CC2)cc1Oc1cnc2[nH]ccc2c1 | cell-free assay, competition with immobilised ligand | 1 µM | 99 |
| C=CC(=O)N1CCC(C(=O)NCC(=O)N2CCN(c3nc(-c4cnc(N)nc4C(F)F)nc(N4CCOCC4)n3)CC2)CC1 | binding, competition with immobilised ligand | 1 µM | 96 |
| CN(CCCC(F)(F)F)c1nccc(-c2cnn3ncccc23)n1 | binding | 1 µM | 100 |
| O=C(c1ccc(Nc2ncc(Cl)c(-c3cc4ccccc4s3)n2)cc1)N1CCC(N2CCCC2)CC1 | binding, competition with immobilised ligand | 1 µM | 27 |
| CN(c1ccnc(CNc2nc(Nc3ccc4c(c3)CC(=O)N4)ncc2C(F)(F)F)n1)S(C)(=O)=O | cell-free assay, competition with immobilised ligand | 1 µM | 51 |
| F[C@@H]1CCN(c2nccc(-c3cnn4ncccc34)n2)C1 | binding | 1 µM | 100 |
| CCC(=O)N[C@H]1CC[C@@H](C(=O)N(C)c2ccc(-c3nc4ccccc4o3)cc2)C1 | cell-free assay, competition with immobilised ligand | 1 µM | 100 |
| N[C@@H]1CCN(c2nccc(-c3cnn4ncccc34)n2)C1 | binding | 1 µM | 100 |
| Cn1cc(Cl)c2c(Oc3c(F)cc(Nc4cc(Cl)nc(N)n4)cc3F)ccnc21 | cell-free assay, competition with immobilised ligand | 0.1 µM | 100 |
| O=C(c1ccc(Nc2nccc(-c3cc4ccccc4s3)n2)cc1)N1CCC(N2CCCC2)CC1 | binding, competition with immobilised ligand | 1 µM | 31 |
| NS(=O)(=O)c1cc(NC(=O)C2(c3ccccc3Cl)CC2)ccc1Oc1cccc(Cl)c1 | cell-free assay, competition with immobilised ligand | 1 µM | 100 |
| C[C@H]1CCN(c2nccc(-c3cnn4ncccc34)n2)C1 | binding | 1 µM | 100 |
| COc1cnc(Nc2cccc(S(N)(=O)=O)c2)nc1N1CCN(c2ccccc2)C(=O)C1 | binding, competition with immobilised ligand | 1 µM | 100 |
| c1cncc(-c2cccc(Nc3nccc(NC4CCCCC4)n3)c2)c1 | binding, competition with immobilised ligand | 10 µM | 91 |
| CCN1CCN(Cc2ccc(C(=O)Nc3ccc(C)c(Oc4ccc5c(c4)CC(=O)N5)c3)cc2C(F)(F)F)CC1 | binding, competition with immobilised ligand | 1 µM | 100 |
| CN(C)c1nccc(-c2cnc3ncccn23)n1 | binding | 1 µM | 100 |
| CS(=O)(=O)NCC[C@H](NC(=O)c1cncc2c1cnn2-c1ccc(F)cc1)c1ccnc(S(C)(=O)=O)c1 | cell-free assay, competition with immobilised ligand | 1 µM | 45 |
